Measurements published in ChEMBL document CHEMBL3352023, “C-terminal residue optimization and fragment merging: discovery of a potent Peptide-hybrid inhibitor of dengue protease” (ACS Med Chem Lett, 2014).
Active and inactive are the calls of the source. The calls are words filed in the database; no cut-off is given here. Square brackets hold non-standard residues; d marks the D form. Peptide text beside a SMILES is read from it. * marks the point of attachment. ξ: configuration not given here. Phe(4-NO2) = N[C@@H](Cc1ccc([N+](=O)[O-])cc1)C(=O)O; Phe(4-CN) = N#Cc1ccc(C[C@H](N)C(=O)O)cc1; 2Pal = N[C@@H](Cc1ccccn1)C(=O)O; 3Pal = N[C@@H](Cc1cccnc1)C(=O)O; Cha = N[C@@H](CC1CCCCC1)C(=O)O; Phg = N[C@H](C(=O)O)c1ccccc1; Tle = CC(C)(C)[C@H](N)C(=O)O; ξTic = O=C(O)C1Cc2ccccc2CN1; ξChg = NC(C(=O)O)C1CCCCC1; 3Abz = Nc1cccc(C(=O)O)c1; 4Abz = Nc1ccc(C(=O)O)cc1; Nva = CCC[C@H](N)C(=O)O; 2Abz = Nc1ccccc1C(=O)O; ξPip = O=C(O)C1CCCCN1; ξPra = C#CCC(N)C(=O)O; Aib = CC(C)(N)C(=O)O; Bz = O=C(c1ccccc1)*; βAla = NCCC(=O)O

How the values were obtained:
[1] = target: Genome polyprotein (dengue virus type 2, UniProt P12823); experiment: Inhibition of Dengue virus serotype 2 NS2B-NS3 protease by homogeneous fluorimetric assay
[2] = target: Prothrombin (Homo sapiens) (UniProt P00734); experiment: Inhibition of thrombin (unknown origin) at 25 uM by homogeneous fluorimetric assay
[3] = target: Genome polyprotein (West Nile virus) (UniProt P06935); experiment: Inhibition of West Nile virus […] NS2B-NS3 protease at 50 uM by homogeneous fluorimetric assay
In short: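 WNV NS2B-NS3 protease percent inhibition, homogeneous fluorimetric assay: enzyme 150 nM, inhibitor 50 μM, substrate 50 μM (Km = 212 μM); triplicate, SD below 10%.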

[4] = target: Genome polyprotein (dengue virus type 2) (UniProt P12823); experiment: Inhibition of Dengue virus serotype 2 NS2B-NS3 protease at 50 uM by homogeneous fluorimetric assay
[5] = target: Genome polyprotein (West Nile virus, UniProt P06935); experiment: Inhibition of West Nile virus […] NS2B-NS3 protease by homogeneous fluorimetric assay
Chain of Genome polyprotein (West Nile virus, UniProt P06935) (P06935 1371-1501 limits assumed): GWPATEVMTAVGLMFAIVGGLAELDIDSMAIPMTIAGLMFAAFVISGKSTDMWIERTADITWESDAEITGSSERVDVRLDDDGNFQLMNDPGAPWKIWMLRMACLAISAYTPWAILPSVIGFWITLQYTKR
Chain of Genome polyprotein (West Nile virus, UniProt P06935) (P06935 1502-2120 limits assumed): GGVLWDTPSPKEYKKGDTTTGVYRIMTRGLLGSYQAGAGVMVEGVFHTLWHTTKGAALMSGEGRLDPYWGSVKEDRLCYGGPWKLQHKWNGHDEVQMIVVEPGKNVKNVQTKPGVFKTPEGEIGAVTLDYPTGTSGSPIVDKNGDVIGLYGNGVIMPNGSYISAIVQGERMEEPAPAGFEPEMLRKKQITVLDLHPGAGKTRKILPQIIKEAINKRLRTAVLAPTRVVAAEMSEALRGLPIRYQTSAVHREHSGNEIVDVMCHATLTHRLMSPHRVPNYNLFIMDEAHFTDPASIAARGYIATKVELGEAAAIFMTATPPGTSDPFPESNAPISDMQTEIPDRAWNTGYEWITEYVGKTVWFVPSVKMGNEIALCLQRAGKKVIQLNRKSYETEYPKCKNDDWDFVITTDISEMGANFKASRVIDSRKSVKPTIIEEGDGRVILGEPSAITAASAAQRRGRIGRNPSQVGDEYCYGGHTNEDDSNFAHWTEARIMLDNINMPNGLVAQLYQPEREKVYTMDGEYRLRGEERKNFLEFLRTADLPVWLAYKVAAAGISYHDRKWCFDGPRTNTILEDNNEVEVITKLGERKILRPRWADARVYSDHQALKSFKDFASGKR

Chain of Genome polyprotein (West Nile virus) (P06935 whole entry): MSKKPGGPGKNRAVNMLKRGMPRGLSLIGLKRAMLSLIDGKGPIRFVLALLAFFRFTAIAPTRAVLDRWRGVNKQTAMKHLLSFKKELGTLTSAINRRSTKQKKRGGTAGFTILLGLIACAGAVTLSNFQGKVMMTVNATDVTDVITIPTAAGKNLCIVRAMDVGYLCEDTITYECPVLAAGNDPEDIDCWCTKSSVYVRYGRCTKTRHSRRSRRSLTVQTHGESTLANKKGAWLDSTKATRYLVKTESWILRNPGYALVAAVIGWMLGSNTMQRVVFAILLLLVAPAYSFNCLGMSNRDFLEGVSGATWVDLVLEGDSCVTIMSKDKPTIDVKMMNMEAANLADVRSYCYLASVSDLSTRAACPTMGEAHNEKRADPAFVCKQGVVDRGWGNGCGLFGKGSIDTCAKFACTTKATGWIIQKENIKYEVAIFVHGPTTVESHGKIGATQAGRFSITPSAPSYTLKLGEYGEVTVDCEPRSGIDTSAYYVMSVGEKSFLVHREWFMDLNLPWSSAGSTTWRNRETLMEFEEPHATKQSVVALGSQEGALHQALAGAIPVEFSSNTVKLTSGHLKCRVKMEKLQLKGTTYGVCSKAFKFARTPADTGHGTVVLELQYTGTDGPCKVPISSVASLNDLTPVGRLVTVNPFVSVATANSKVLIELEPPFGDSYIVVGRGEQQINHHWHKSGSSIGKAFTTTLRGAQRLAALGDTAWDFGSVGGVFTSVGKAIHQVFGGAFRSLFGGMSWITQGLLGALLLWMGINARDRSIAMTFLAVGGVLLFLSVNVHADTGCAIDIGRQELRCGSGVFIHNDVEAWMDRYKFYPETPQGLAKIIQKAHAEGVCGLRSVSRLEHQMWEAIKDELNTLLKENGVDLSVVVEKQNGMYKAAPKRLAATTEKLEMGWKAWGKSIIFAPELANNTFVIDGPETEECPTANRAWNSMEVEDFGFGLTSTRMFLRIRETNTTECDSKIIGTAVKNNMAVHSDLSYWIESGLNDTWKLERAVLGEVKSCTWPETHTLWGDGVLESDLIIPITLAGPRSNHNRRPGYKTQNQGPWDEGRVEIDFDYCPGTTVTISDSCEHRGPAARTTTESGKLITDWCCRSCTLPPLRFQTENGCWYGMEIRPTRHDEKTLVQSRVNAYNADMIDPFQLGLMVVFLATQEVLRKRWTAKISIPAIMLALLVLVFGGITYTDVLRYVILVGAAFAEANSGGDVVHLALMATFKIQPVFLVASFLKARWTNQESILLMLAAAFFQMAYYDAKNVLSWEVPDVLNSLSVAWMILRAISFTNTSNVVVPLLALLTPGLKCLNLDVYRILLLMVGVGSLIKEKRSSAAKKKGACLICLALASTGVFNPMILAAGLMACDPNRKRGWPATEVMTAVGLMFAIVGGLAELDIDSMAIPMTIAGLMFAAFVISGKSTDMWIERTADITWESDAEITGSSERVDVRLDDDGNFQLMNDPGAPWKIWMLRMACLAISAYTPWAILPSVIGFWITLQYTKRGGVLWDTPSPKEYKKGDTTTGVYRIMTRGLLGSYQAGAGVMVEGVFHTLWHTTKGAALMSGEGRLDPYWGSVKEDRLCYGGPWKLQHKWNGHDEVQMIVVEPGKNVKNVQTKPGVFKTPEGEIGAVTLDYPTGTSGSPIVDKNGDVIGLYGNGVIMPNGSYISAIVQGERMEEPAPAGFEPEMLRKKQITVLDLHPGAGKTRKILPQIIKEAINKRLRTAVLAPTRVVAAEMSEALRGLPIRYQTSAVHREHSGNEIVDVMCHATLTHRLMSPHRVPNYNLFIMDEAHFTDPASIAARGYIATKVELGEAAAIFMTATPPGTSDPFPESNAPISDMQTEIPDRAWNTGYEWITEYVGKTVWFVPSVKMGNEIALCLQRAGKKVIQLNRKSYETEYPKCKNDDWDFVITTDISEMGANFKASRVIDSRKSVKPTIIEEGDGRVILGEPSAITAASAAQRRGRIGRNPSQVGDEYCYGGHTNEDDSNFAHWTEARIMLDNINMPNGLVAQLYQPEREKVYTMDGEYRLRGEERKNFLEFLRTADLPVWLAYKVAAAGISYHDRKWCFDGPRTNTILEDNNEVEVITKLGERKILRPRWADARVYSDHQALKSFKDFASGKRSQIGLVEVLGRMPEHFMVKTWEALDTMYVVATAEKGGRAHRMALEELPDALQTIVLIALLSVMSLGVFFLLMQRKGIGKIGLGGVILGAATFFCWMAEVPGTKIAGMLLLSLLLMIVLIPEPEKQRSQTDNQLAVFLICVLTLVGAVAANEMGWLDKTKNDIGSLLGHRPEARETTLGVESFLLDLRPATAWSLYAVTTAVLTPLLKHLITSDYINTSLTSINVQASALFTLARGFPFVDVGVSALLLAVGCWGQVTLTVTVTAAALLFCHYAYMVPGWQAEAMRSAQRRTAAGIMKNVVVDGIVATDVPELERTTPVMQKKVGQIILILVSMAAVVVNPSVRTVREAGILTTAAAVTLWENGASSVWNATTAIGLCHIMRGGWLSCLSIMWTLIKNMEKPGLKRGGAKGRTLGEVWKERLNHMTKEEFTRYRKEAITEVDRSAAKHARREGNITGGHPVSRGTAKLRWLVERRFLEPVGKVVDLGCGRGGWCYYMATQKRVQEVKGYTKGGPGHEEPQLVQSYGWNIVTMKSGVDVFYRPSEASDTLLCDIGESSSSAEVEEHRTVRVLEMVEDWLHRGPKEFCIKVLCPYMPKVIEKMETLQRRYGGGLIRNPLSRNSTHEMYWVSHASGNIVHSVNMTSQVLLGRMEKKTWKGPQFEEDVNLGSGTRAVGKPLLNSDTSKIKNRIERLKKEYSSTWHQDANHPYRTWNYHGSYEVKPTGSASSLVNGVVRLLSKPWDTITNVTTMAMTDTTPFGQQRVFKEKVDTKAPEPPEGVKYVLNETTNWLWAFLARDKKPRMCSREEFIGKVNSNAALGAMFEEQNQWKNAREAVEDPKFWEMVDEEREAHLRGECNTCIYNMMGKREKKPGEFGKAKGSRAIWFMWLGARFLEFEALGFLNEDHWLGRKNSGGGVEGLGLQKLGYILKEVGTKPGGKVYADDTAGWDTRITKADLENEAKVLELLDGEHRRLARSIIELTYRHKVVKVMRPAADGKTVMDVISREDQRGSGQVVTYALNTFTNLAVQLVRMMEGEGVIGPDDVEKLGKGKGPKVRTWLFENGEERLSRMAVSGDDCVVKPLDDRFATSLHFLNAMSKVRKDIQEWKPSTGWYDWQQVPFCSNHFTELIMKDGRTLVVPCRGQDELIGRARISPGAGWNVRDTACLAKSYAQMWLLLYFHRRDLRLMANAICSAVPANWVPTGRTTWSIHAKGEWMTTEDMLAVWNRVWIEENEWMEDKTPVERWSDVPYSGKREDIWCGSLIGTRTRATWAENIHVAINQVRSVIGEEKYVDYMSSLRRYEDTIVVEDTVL

| Compound | IC50 [1] [µM] | inhibition [2] | inhibition [3] [%] | inhibition [4] [%] | IC50 [5] [µM] | Ki [5] [µM] |
| --- | --- | --- | --- | --- | --- | --- |
| N=C(N)NCCC[C@H](NC(=O)c1ccccc1)C(=O)N[C@@H](CCCCN)C(=O)N1CCC[C@H]1C(N)=O (Bz-Arg-Lys-Pro-NH2) | 192 | inactive | 3.6 | 20 |  |  |
| CC(C)(C)[C@H](NC(=O)[C@H](CCCCN)NC(=O)[C@H](CCCNC(=N)N)NC(=O)c1ccc(/C=C2\SC(=O)N(C3CCCC3)C2=O)cc1)C(N)=O | 29.8 | 10.2% | 28 | 60.6 |  |  |
| CC(C)(C)[C@H](NC(=O)[C@H](CCCCN)NC(=O)[C@H](CCCNC(=N)N)NC(=O)c1ccccc1)C(N)=O (Bz-Arg-Lys-[Tle]-NH2) | 137 | inactive | 11.7 | 18.8 |  |  |
| N#C/C(=C\c1ccc(C(=O)N[C@@H](CCCNC(=N)N)C(=O)N[C@@H](CCCCN)C(=O)N2Cc3ccccc3CC2C(N)=O)cc1)C(=O)NC1CC1 (stereo partly specified) | 24.9 | inactive | 38.3 | 59.2 |  |  |
| N=C(N)NCCC[C@H](NC(=O)c1ccccc1)C(=O)N[C@@H](CCCCN)C(=O)N1CCCCC1C(N)=O (stereo partly drawn) (Bz-Arg-Lys-[ξPip]-NH2) | 159 | inactive | 12.1 | 13.7 |  |  |
| N=C(N)NCCC[C@H](NC(=O)c1ccc(/C=C2\SC(=O)N(C3CCCC3)C2=O)cc1)C(=O)N[C@@H](CCCCN)C(=O)N1Cc2ccccc2CC1C(N)=O (stereo partly specified) | 10.5 | 7.6% | 49.4 | 85.7 |  |  |
| CCCC[C@H](NC(=O)[C@H](CCCCN)NC(=O)[C@H](CCCNC(=N)N)NC(=O)c1ccc(/C=C2\SC(=O)N(C3CCCC3)C2=O)cc1)C(N)=O | 2.5 |  | 51.8 | 98.2 |  |  |
| CC[C@H](C)[C@H](NC(=O)[C@H](CCCCN)NC(=O)[C@H](CCCNC(=N)N)NC(=O)c1ccccc1)C(N)=O (Bz-Arg-Lys-Ile-NH2) | 28.2 | 4.6% | 14.9 | 56.6 |  |  |
| N=C(N)NCCC[C@H](NC(=O)c1ccccc1)C(=O)N[C@@H](CCCCN)C(=O)NC(C(N)=O)C1CCCCC1 (stereo partly drawn) (Bz-Arg-Lys-[ξChg]-NH2) | 17.4 | inactive | 12.1 | 71.7 |  |  |
| CC(C)(C)[C@H](NC(=O)[C@H](CCCCN)NC(=O)[C@H](CCCNC(=N)N)NC(=O)c1ccc(/C=C(\C#N)C(=O)NC2CC2)cc1)C(N)=O | 57.6 | 5% | 26.7 | 32.5 |  |  |
| N#Cc1ccc(C[C@H](NC(=O)[C@H](CCCCN)NC(=O)[C@H](CCCNC(=N)N)NC(=O)c2ccccc2)C(N)=O)cc1 (Bz-Arg-Lys-[Phe(4-CN)]-NH2) | 14.4 | inactive | 15.9 | 71.7 |  |  |
| CCC[C@H](NC(=O)[C@H](CCCCN)NC(=O)[C@H](CCCNC(=N)N)NC(=O)c1ccccc1)C(N)=O (Bz-Arg-Lys-[Nva]-NH2) | 25.2 | inactive | 8.5 | 62 |  |  |
| C#CCC(NC(=O)[C@H](CCCCN)NC(=O)[C@H](CCCNC(=N)N)NC(=O)c1ccccc1)C(N)=O (stereo partly drawn) (Bz-Arg-Lys-[ξPra]-NH2) | 17.5 | 5.2% | 14.3 | 72.5 |  |  |
| N=C(N)NCCC[C@H](NC(=O)c1ccccc1)C(=O)N[C@@H](CCCCN)C(=O)N[C@@H](CC1CCCCC1)C(N)=O (Bz-Arg-Lys-[Cha]-NH2) | 8.2 | inactive | 19.1 | 80 |  |  |
| CC(C)[C@H](NC(=O)[C@H](CCCCN)NC(=O)[C@H](CCCNC(=N)N)NC(=O)c1ccccc1)C(N)=O (Bz-Arg-Lys-Val-NH2) | 28.8 | 4.9% | 18.3 | 60 |  |  |
| C[C@@H](O)[C@H](NC(=O)[C@H](CCCCN)NC(=O)[C@H](CCCNC(=N)N)NC(=O)c1ccccc1)C(N)=O (Bz-Arg-Lys-Thr-NH2) | 98.6 | inactive | 16.5 | 32.1 |  |  |
| CSCC[C@H](NC(=O)[C@H](CCCCN)NC(=O)[C@H](CCCNC(=N)N)NC(=O)c1ccccc1)C(N)=O (Bz-Arg-Lys-Met-NH2) | 47.5 | 6.2% | 11.8 | 45 |  |  |
| CCCC[C@@H](NC(=O)[C@H](CCCCN)NC(=O)[C@H](CCCNC(=N)N)NC(=O)c1ccccc1)C(N)=O | 14.1 | 4.9% | 16.1 | 72.7 |  |  |
| N=C(N)NCCC[C@H](NC(=O)c1ccccc1)C(=O)N[C@@H](CCCCN)C(=O)N[C@@H](Cc1ccc([N+](=O)[O-])cc1)C(N)=O (Bz-Arg-Lys-[Phe(4-NO2)]-NH2) | 17.5 | inactive | 21.3 | 66.6 |  |  |
| CCCC[C@H](NC(=O)[C@H](CCCCN)NC(=O)[C@H](CCCNC(=N)N)NC(=O)c1ccc(/C=C(\C#N)C(=O)NC2CC2)cc1)C(N)=O | 5.3 |  | 28 | 88.5 |  |  |
| N#C/C(=C\c1ccc(C(=O)N[C@@H](CCCNC(=N)N)C(=O)N[C@@H](CCCCN)C(=O)NC(C(N)=O)c2ccccc2)cc1)C(=O)NC1CC1 (stereo partly specified) | 1.3 | 5.6% | 90.2 | 98.6 |  |  |
| CCCC[C@H](NC(=O)[C@H](CCCCN)NC(=O)[C@H](CCCNC(=N)N)NC(=O)c1ccccc1)C(N)=O | 13.3 |  | 7.7 | 68.1 |  |  |
| CC(C)C[C@H](NC(=O)[C@H](CCCCN)NC(=O)[C@H](CCCNC(=N)N)NC(=O)c1ccccc1)C(N)=O (Bz-Arg-Lys-Leu-NH2) | 22.7 | 5.9% | 18.4 | 63.2 |  |  |

Now from value to molecule:

| IC50 [1] [µM] | inhibition [2] | inhibition [3] [%] | inhibition [4] [%] | IC50 [5] [µM] | Ki [5] [µM] | Compound |
| --- | --- | --- | --- | --- | --- | --- |
| 17.6 | inactive | 32.8 | 74.1 |  |  | N=C(N)NCCC[C@H](NC(=O)c1ccccc1)C(=O)N[C@@H](CCCCN)C(=O)N[C@@H](Cc1c[nH]c2ccccc12)C(N)=O (Bz-Arg-Lys-Trp-NH2) |
| 46.7 | inactive | 13.7 | 55 |  |  | CC(C)(NC(=O)[C@H](CCCCN)NC(=O)[C@H](CCCNC(=N)N)NC(=O)c1ccccc1)C(N)=O (Bz-Arg-Lys-[Aib]-NH2) |
| 109 | inactive | 19.8 | 32.9 |  |  | N=C(N)NCCC[C@H](NC(=O)c1ccccc1)C(=O)N[C@@H](CCCCN)C(=O)NCCC(N)=O (Bz-Arg-Lys-[βAla]-NH2) |
| 35.6 | 7.2% | 26 | 46.6 |  |  | C[C@H](NC(=O)[C@H](CCCCN)NC(=O)[C@H](CCCNC(=N)N)NC(=O)c1ccccc1)C(N)=O (Bz-Arg-Lys-Ala-NH2) |
| 21 | 3.5% | 44.6 | 70.4 |  |  | N=C(N)NCCC[C@H](NC(=O)c1ccccc1)C(=O)N[C@@H](CCCCN)C(=O)NCC(N)=O (Bz-Arg-Lys-Gly-NH2) |
| 65.8 | inactive | 17.8 | 41.6 |  |  | N=C(N)NCCC[C@H](NC(=O)c1ccccc1)C(=O)N[C@@H](CCCCN)C(=O)N1Cc2ccccc2CC1C(N)=O (stereo partly drawn) (Bz-Arg-Lys-[ξTic]-NH2) |
| 92.2 | 9.2% | 17.9 | 27.5 |  |  | N=C(N)NCCC[C@H](NC(=O)c1ccccc1)C(=O)N[C@@H](CCCCN)C(=O)Nc1ccc(C(N)=O)cc1 (Bz-Arg-Lys-[4Abz]-NH2) |
| 7.4 | 7.9% | 12.9 | 82.3 |  |  | N=C(N)NCCC[C@H](NC(=O)c1ccccc1)C(=O)N[C@@H](CCCCN)C(=O)N[C@@H](Cc1ccc(O)cc1)C(N)=O (Bz-Arg-Lys-Tyr-NH2) |
| 44.3 | inactive | 9.8 | 53 |  |  | N=C(N)NCCC[C@H](NC(=O)c1ccccc1)C(=O)N[C@@H](CCCCN)C(=O)N[C@@H](Cc1ccccn1)C(N)=O (Bz-Arg-Lys-[2Pal]-NH2) |
| 30.1 | 6.2% | 21.9 | 57.9 |  |  | N=C(N)NCCC[C@H](NC(=O)c1ccccc1)C(=O)N[C@@H](CCCCN)C(=O)N[C@@H](CO)C(N)=O (Bz-Arg-Lys-Ser-NH2) |
| 3.3 | inactive | 39.3 | 95 | 58 | 49 | N=C(N)NCCC[C@H](NC(=O)c1ccccc1)C(=O)N[C@@H](CCCCN)C(=O)N[C@H](C(N)=O)c1ccccc1 (Bz-Arg-Lys-[Phg]-NH2) |
| 96.6 | 5.6% | 23 | 27 |  |  | N=C(N)NCCC[C@H](NC(=O)c1ccccc1)C(=O)N[C@@H](CCCCN)C(=O)Nc1cccc(C(N)=O)c1 (Bz-Arg-Lys-[3Abz]-NH2) |
| 11.9 | 7.2% | 18.2 | 80.7 |  |  | N=C(N)NCCC[C@H](NC(=O)c1ccccc1)C(=O)N[C@@H](CCCCN)C(=O)N[C@@H](Cc1ccccc1)C(N)=O (Bz-Arg-Lys-Phe-NH2) |
| 30.1 | inactive | 12.5 | 61.3 |  |  | N=C(N)NCCC[C@H](NC(=O)c1ccccc1)C(=O)N[C@@H](CCCCN)C(=O)N[C@@H](Cc1cccnc1)C(N)=O (Bz-Arg-Lys-[3Pal]-NH2) |
| 15.8 | 6.4% | 8.7 | 62 |  |  | N=C(N)NCCC[C@H](NC(=O)c1ccccc1)C(=O)N[C@@H](CCCCN)C(=O)Nc1ccccc1C(N)=O (Bz-Arg-Lys-[2Abz]-NH2) |
